From EPA's CvTdb concentration-time database

Legend:
Rat [1] = assay: concentration in plasma after dosing; settings: 0.25 h; dosed: Wyeth-14643; 5.0 mg/kg; oral; Male; Sprague-Dawley
Rat [2] = assay: concentration in plasma after dosing; settings: dosed: Wyeth-14643, 1.0 mg/kg, oral, Male, Sprague-Dawley
Rat [3] = assay: concentration in heart after dosing; settings: 1 h; dosed: Bis 2-Chloroethoxy Methane; 20 mg/kg; iv; Male; F344
Rat [4] = assay: concentration in thymus after dosing; settings: 4 h; dosed: Bis 2-Chloroethoxy Methane; 20 mg/kg; iv; Male; F344
Rat [5] = assay: concentration in plasma after dosing; settings: 3 h; dosed: Bis 2-Chloroethoxy Methane; 20 mg/kg; iv; Male; F344
Rat [6] = assay: concentration in thymus after dosing; settings: 40 min; dosed: Bis 2-Chloroethoxy Methane; 20 mg/kg; iv; Male; F344
Rat [7] = assay: concentration in plasma after dosing; settings: 4 h; dosed: Bis 2-Chloroethoxy Methane; 20 mg/kg; iv; Female; F344
Rat [8] = assay: concentration in plasma after dosing; settings: 4 h; dosed: Bis 2-Chloroethoxy Methane; 20 mg/kg; iv; Male; F344
Rat [9] = assay: concentration in brain after dosing; settings: 3 h; dosed: Fluorotelomer alcohol 8+2; 80 mg/kg; oral; Female; Harlan Sprague Dawley
Rat [10] = assay: concentration in plasma after dosing; settings: dosed: Fluorotelomer alcohol 8+2, 40 mg/kg, iv, Male, F344
Rat [11] = assay: concentration in plasma after dosing; settings: dosed: Fluorotelomer alcohol 8+2, 40 mg/kg, iv, Female, Harlan Sprague-Dawley
Rat [12] = assay: concentration in kidney after dosing; settings: 6 h; dosed: Fluorotelomer alcohol 8+2; 24 mg/kg; oral; Male; Harlan Sprague Dawley
Rat [13] = assay: concentration in kidney after dosing; settings: 3 h; dosed: Fluorotelomer alcohol 8+2; 80 mg/kg; oral; Female; Harlan Sprague Dawley
Rat [14] = assay: concentration in plasma after dosing; settings: dosed: Fluorotelomer alcohol 8+2, 12 mg/kg, oral, Male, Harlan Sprague Dawley
Rat [15] = assay: concentration in kidney after dosing; settings: 0.5 h; dosed: Fluorotelomer alcohol 8+2; 80 mg/kg; oral; Female; Harlan Sprague Dawley
Rat [16] = assay: concentration in plasma after dosing; settings: 6 h; dosed: Di-n-butyl phthalate; 50 mg/kg; oral; Male; Sprague-Dawley
Rat [17] = assay: concentration in plasma after dosing; settings: 0.25 h; dosed: Di-n-butyl phthalate; 100 mg/kg; oral; Male; Sprague-Dawley
Rat [18] = assay: concentration in plasma after dosing; settings: 1 h; dosed: Di-n-butyl phthalate; 100 mg/kg; oral; Male; Sprague-Dawley
Rat [19] = assay: concentration in kidney after dosing; settings: 864 h; dosed: Perfluorodecanoic acid; 10 mg/kg; oral; Female; Harlan Sprague Dawley
Rat [20] = assay: concentration in plasma after dosing; settings: 30 h; dosed: Primidone; 130 mg/kg; oral; Female; F344
Rat [21] = assay: concentration in plasma after dosing; settings: 22 h; dosed: Primidone; 30 mg/kg; oral; Male; F344
Rat [22] = assay: concentration in plasma after dosing; settings: 1.5 h; dosed: Primidone; 30 mg/kg; oral; Male; F344
Rat [23] = assay: concentration in heart after dosing; settings: 2 h; dosed: Thiodiglycolic Acid; 20 mg/kg; iv; Male; Harlan Sprague Dawley
Rat [24] = assay: concentration in liver after dosing; settings: 10 h; dosed: Thiodiglycolic Acid; 20 mg/kg; iv; Female; Harlan Sprague Dawley
Rat [25] = assay: concentration in liver after dosing; settings: 5.333 h; dosed: Thiodiglycolic Acid; 20 mg/kg; iv; Female; Harlan Sprague Dawley
Rat [26] = assay: concentration in heart after dosing; settings: 3 h; dosed: Thiodiglycolic Acid; 20 mg/kg; iv; Male; Harlan Sprague Dawley
Rat [27] = assay: concentration in liver after dosing; settings: 20 min; dosed: Thiodiglycolic Acid; 20 mg/kg; iv; Female; Harlan Sprague Dawley
Rat [28] = assay: concentration in liver after dosing; settings: 5.333 h; dosed: Thiodiglycolic Acid; 20 mg/kg; iv; Female; Harlan Sprague Dawley; remark: listed apart in the source
Rat [29] = assay: concentration in plasma after dosing; settings: 1 h; dosed: Thiodiglycolic Acid; 20 mg/kg; iv; Male; Harlan Sprague Dawley
Rat [30] = assay: concentration in thymus after dosing; settings: 6.667 h; dosed: Thiodiglycolic Acid; 20 mg/kg; iv; Female; Harlan Sprague Dawley
Rat [31] = assay: concentration in plasma after dosing; settings: dosed: dichloroacetic acid, 40 mg/kg, oral, Female, Harlan Sprague Dawley
Rat [32] = assay: concentration in plasma after dosing; settings: dosed: dichloroacetic acid, 60 mg/kg, iv, Female, Harlan Sprague-Dawley
human = settings: dosed: trichloroethylene, 100 ppm, inhalation, duration: 4 hr, person
Outline: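 A PubMed search, classifier screening and manual review identified published in vivo toxicokinetic studies, which together with two structured collections supplied concentration-versus-time and amount-versus-time points. Points were mostly digitised from plot screenshots with WebPlotDigitizer, otherwise copied from tables. Dose, route, subject details and medium were hand-curated from each paper, and sampling and analytical methods are those of the sources, often unreported.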

Cc1cccc(Nc2cc(Cl)nc(SCC(=O)O)n2)c1C
Settings	concentration in plasma [ng/mL]
Rat [1]	10600

Rat [2]
Settings	concentration in plasma [ng/mL]
0.5 h	1180
6 h	202

ClCCOCOCCCl [Bis 2-Chloroethoxy Methane]
Settings	concentration in heart [ng/g]	concentration in plasma [ng/mL]	concentration in thymus [ng/g]
Rat [3]	2450	–	–
Rat [4]	–	–	72.9
Rat [5]	–	123	–
Rat [6]	–	–	8210
Rat [7]	–	63.4	–
Rat [8]	–	83.3	–

OCCC(F)(F)C(F)(F)C(F)(F)C(F)(F)C(F)(F)C(F)(F)C(F)(F)C(F)(F)F [Fluorotelomer alcohol 8+2]
Settings	concentration in brain [ng/g]	concentration in kidney [ng/g]
Rat [9]	9550	–
Rat [12]	–	271
Rat [13]	–	5170
Rat [15]	–	4140

Settings	concentration in plasma [ng/mL]
Rat [10], 0.5 h	5950
Rat [10], 9 h	68
Rat [11], 1 h	2530
Rat [11], 24 h	24.5
Rat [14], 0.25 h	253
Rat [14], 6 h	40.7

CCCCOC(=O)c1ccccc1C(=O)O [Mono-n-butyl phthalate]
Settings	concentration in plasma [ng/mL]
Rat [16]	1890
Rat [17]	31700
Rat [18]	27100

O=C(O)C(F)(F)C(F)(F)C(F)(F)C(F)(F)C(F)(F)C(F)(F)C(F)(F)C(F)(F)C(F)(F)F [Perfluorodecanoic acid]
Settings	concentration in kidney [ng/g]
Rat [19]	18600

CCC1(c2ccccc2)C(=O)NC(=O)NC1=O [Phenobarbital]
Settings	concentration in plasma [ng/mL]
Rat [20]	2120
Rat [21]	1030
Rat [22]	1940

O=C(O)CSCC(=O)O [Thiodiglycolic Acid]
Settings	concentration in heart [ng/g]	concentration in liver [ng/g]	concentration in plasma [ng/mL]	concentration in thymus [ng/g]
Rat [23]	1310	–	–	–
Rat [24]	–	1650	–	–
Rat [25]	–	2510	–	–
Rat [26]	1040	–	–	–
Rat [27]	–	47100	–	–
Rat [28]	–	47900	–	–
Rat [29]	–	–	2150	–
Rat [30]	–	–	–	329

O=C(O)C(Cl)Cl [dichloroacetic acid]
concentration in plasma [ng/mL]
Settings	1 h	2 h	20 min
Rat [31]	–	1060	7440
Rat [32]	16800	1340	–

O=C(O)C(Cl)(Cl)Cl [trichloroacetic acid]
human
Settings	amount in urine after dosing [mg]
1 h	0.21
2 h	0.25
4 h	0.57
8 h	2.37
12 h	1.32
16 h	0.93
24 h	2.15
36 h	4.32
48 h	8.17
60 h	7.79
72 h	7.83
84 h	6.95
96 h	4.34
108 h	4.56
120 h	3.32
132 h	3.23
144 h	4
156 h	2.44
168 h	1.44
180 h	2.55
